Reference: article PMC11071470 (bioRxiv, 2024)

Columns and labels:
A3Bctd = A3Bctd (Homo sapiens, UniProt Q9UH17); experiment: Intact protein mass spectrometry; format: binding
Summary of the method: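 Covalent test compound incubated with A3Bctd for 1 h and 3 h at varying molar equivalents of compound over protein, then analysed by intact protein mass spectrometry. Degree of covalent adduction was quantified from the intensity of the adduct mass species.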

UDG = target: T1, UDG (Escherichia coli, UniProt P12295); conditions: cited from earlier work
T1 sequence (P12295 1-229): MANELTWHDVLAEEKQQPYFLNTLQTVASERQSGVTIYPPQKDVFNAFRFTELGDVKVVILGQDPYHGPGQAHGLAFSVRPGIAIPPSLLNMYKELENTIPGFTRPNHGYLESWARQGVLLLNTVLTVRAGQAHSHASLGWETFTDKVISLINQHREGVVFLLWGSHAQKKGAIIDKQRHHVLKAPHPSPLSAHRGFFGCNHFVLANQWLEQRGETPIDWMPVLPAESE

A3Bctd, sequence (Q9UH17 193-382): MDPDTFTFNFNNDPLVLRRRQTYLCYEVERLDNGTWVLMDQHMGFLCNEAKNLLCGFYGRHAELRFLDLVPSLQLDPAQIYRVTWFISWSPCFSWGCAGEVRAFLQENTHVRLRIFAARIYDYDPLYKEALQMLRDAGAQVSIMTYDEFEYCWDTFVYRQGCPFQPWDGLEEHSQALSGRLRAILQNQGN

Row | Compound | multiple adduction events (in words) (A3Bctd) | inhibition of UDG (in words) (UDG)
1 | CCC1(O)CCCN(C(=O)c2ccc(-c3ccc(F)c(NC(=O)CCl)c3)cc2)C1 (centres unmarked) [Compound 24] | Multiple adduction events are detected | 
2 | O=C(O)C1=CC(=C(c2ccc(O)c(C(=O)O)c2)c2ccc(O)c(C(=O)O)c2)C=CC1=O [MN1, aurintricarboxylic acid] |  | inhibits UDG
